System: MS2 coat protein
Experiment: apparent Kd, MS2 coat protein; higher = weaker binding; RNA-MaP array; FMN 200 µM where present
Outline: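 On Illumina sequencing-chip clusters, designs were transcribed by stalled E. coli RNA polymerase and titrated with SNAP-549-labelled MS2 coat protein (0.7 or 1.5 nM, doubling to 3 µM), without and then with constant ligand, in 100 mM Tris-HCl pH 7.5, 80 mM KCl, 4 mM MgCl2, BSA, DTT, yeast tRNA and Tween-20. Apparent Kd is the median of filtered per-cluster curve fits to green signal normalised to red-channel RNA signal and control-cluster median Fmax.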

[1] = designed as: OFF switch for flavin mononucleotide, no ligand
[2] = ligand present: flavin mononucleotide, designed as: OFF switch for flavin mononucleotide
[3] = designed as: ON switch for flavin mononucleotide, no ligand
[4] = ligand present: flavin mononucleotide, designed as: ON switch for flavin mononucleotide

Sequence | apparent Kd [1] | apparent Kd [2] | apparent Kd [3] | apparent Kd [4]
AUGAGGUCAGGAUAUGCAUGGCGGGACUUGCGUCGUGGCGUGCAGAAGGGACAUGAGGAUCACCCAUGUGGAGG | 177 nM | 249 nM | – | –
ACGGUGGUCACAGGAUAUCCGGCCCGCGGGCCUGGAGAAGGGUGACUCAGAACCACAUGAGGAUCACCCAUGUGCCUUGCCGUA | – | – | 250 nM | 48.7 nM
UUUGGGUGGCUGGAGGAUAUUCGAGUGGUUACAUGAGGAUCACCCAUGUGUCGCGCGGUACGCGAGGAGAAGGCUGGCGGCCGUU | – | – | 79.7 nM | 37 nM
UGAAUCAUGCCAUGCGCUGACAUGAGGAUCACCCAUGUGUACAAGGAUAUGUUGGUCGACGAUCGGCAGAAGGUGUAAUGGGAU | 319 nM | 764 nM | – | –
GCCUCAUAGUAGAAGGGACUUCGGCUGUUAAGCAUCAUCUCCAUUUCACAUGAGGAUCACCCAUGUCAGGAUAUACUAAGAGGC | 10.3 nM | 24.9 nM | – | –
UUGGCACAUGAGGAUCACCCAUGUUAGGAUAUUGUGGUAGAAACAGCUGGGAAACGCACGAGAAGGGACACACG | 37.1 nM | 55.5 nM | – | –
CCAUGGAGUGUGAGGAUAUGCUGGUCCUUGGAUCAGCAGAAGGCACAUGAGGAUCACCCAUGUGAAUACCGUGG | 36.2 nM | 196 nM | – | –
ACAUGAGGAUCACCCAUGUAAAAUUAAGAAGGUAGAUACUUGAGGAUCACCCAUGUACAUGGGACUAAGGAUAUUAUAAUAAUU | – | – | 55.7 nM | 49.1 nM
AAUUUACAUGAGGAUCACCCAUGUCAGGAUAUGGUUUUAUUUUUUUCUUUUCUUGAUUCCAGAAGGGACAGCUA | 127 nM | 68.3 nM | – | –
UUCAGCUCGUGAGGAUAUACAUGUGCUGGAAACAGCACUAAUUAAAUCACAUGAGGAUCACCCAUGUAGAAGGCACGAGCUGAG | 16.2 nM | 25.8 nM | – | –
CCGUUACAUGAGGAUCACCCAUGUGAGGAUAUGGUUCGGUACUGUCCUGUCGCGUACUCCAGAAGGCACGUGUC | 33.5 nM | 34.8 nM | – | –
AAUAAGCAAGGAUAUACGACGCAGAGCGUCAGUGGGCGAUGACAUGAGGAUCACCCAUGUAGAAGGUGCACAUC | 93.9 nM | 208 nM | – | –
UGCCUGCAGUCAGGAUAUGAUAACUGGGUAUGGUCUUUGUAACGACAUGAGGAUCACCCAUGUUUUUAGAAGGGACGUGUCAGC | 363 nM | 127 nM | – | –
CGAGUACAUGAGGAUCACCCAUGUUAUGAAUUGUCAGGAUAUGGAUAUUGUUGACAUGCGCCAGAAGGGACUUCUG | – | – | 27.5 nM | 20.2 nM
UAUUUGUGAGGAUAUGAGUCGUAGAACAAUAGUACUACGUCUCAGAAGGCACAUGAGGAUCACCCAUGUACCUC | 17.9 nM | 122 nM | – | –
GUCAGCUCAUGAGGAUAUACAACACUGCUUCGGCAGUGUAUUAAGAUCACAUGAGGAUCACCCAUGUAGAAGGCACGAGCUGAU | 12.9 nM | 258 nM | – | –
CGCAUGGAGGGAGGAUAUGACAUGAGGAUCACCCAUGUAAAGGAUCCGACGUCAGAAGGCCCUAAGAAUUUACACAUUCUCUUA | 119 nM | 26.7 nM | – | –
ACACAUGAGGAUCACCCAUGUACGCGCUGACAGGAGGUCUCACAGGAUAUAUGUAGUGAUGCUACAUAGAAGGGUGAUACCGCG | – | – | 67.5 nM | 16.2 nM
AGGUACGGUCGAUCAUACCAAGGUAGAAGGCGACUGGGAAUGUGAGACAUGAGGAUCACCCAUGUCGAGGAUAUACCUGAAAGU | 192 nM | 27.4 nM | – | –
CCGCAAAUGUAGGAUAUCGUAUCGGAUACGAUACGAGAAGGGCAUACAUGAGGAUCACCCAUGUGUCCUAGCGG | 14.6 nM | 15.7 nM | – | –
UAGAAGUCAGGAUAUGCUGCUCGUCACUUGCGUGAUGAGUAGCAGAAGGGACAUGAGGAUCACCCAUGUAAAGG | 208 nM | 424 nM | – | –

From the EternaBench riboswitch data
